Results collected from several papers.
Each line is one published result; the experiments were not run side by side.
Target: Tyrosine-protein kinase FRK (FRK, Homo sapiens, UniProt P42685)

| Compound | read-out | method | concentration | remaining binding [%] |
| --- | --- | --- | --- | --- |
| O=C(Nc1ccc(Oc2ccc(F)cc2)cc1)N1CCc2ncccc2[C@H]1c1ccc(F)cc1 | cell-free assay | competition with immobilised ligand | 1 µM | 93 |
| c1cncc(-c2cccc(Nc3nccc(NC4CCCCC4)n3)c2)c1 | binding | competition with immobilised ligand | 10 µM | 53 |
| Cc1cnn2ncc(-c3ccnc(N(C)C)n3)c2c1 | binding | competition with immobilised ligand | 1 µM | 100 |
| O=C(NCCCN1CCOCC1)c1ccc(Nc2ncc(Cl)c(-c3ccc(Cl)s3)n2)cc1 | binding | competition with immobilised ligand | 1 µM | 100 |
| C[C@@H](c1ccc(-n2cnc3c(N)ncnc32)cc1)N1CCc2nn(C)c(Cc3ccccc3)c2C1=O | binding | competition with immobilised ligand | 0.1 µM | 91 |
| O=C(Nc1c[nH]nc1C(=O)NC1CCNCC1)c1cc(F)cc(F)c1 | binding | competition with immobilised ligand | 1 µM | 82 |
| CN1CCN(c2cnc3c(C4CCN(C(=O)c5ccc(OC(F)(F)F)cc5N)CC4)ncnc3c2)CC1 | cell-free assay | competition with immobilised ligand | 1 µM | 100 |
| CN(C)c1ncc(F)c(-c2cnn3ncccc23)n1 | binding | competition with immobilised ligand | 1 µM | 100 |
| COc1cnc(Nc2cccc(S(N)(=O)=O)c2)nc1N1CCN(c2ccccc2)C(=O)C1 | binding | competition with immobilised ligand | 1 µM | 100 |
| F[C@@H]1CCN(c2nccc(-c3cnn4ncccc34)n2)C1 | binding |  | 1 µM | 88 |
| NS(=O)(=O)c1cc(NC(=O)C2(c3ccccc3Cl)CC2)ccc1Oc1cccc(Cl)c1 | cell-free assay | competition with immobilised ligand | 1 µM | 99 |
| N[C@@H]1CCN(c2nccc(-c3cnn4ncccc34)n2)C1 | binding |  | 1 µM | 97 |
| C=CC(=O)N1CCC(C(=O)NCC(=O)N2CCN(c3nc(-c4cnc(N)nc4C(F)F)nc(N4CCOCC4)n3)CC2)CC1 | binding | competition with immobilised ligand | 1 µM | 100 |
| O=C(NCCCN1CCOCC1)c1ccc(Nc2nccc(-c3cc4ccccc4s3)n2)cc1 | binding | competition with immobilised ligand | 1 µM | 99 |
| CN(C)c1nccc(-c2cnn3ncccc23)n1 | binding | competition with immobilised ligand | 1 µM | 100 |
| O=C(Nc1cnc(Oc2ccc(F)cc2)nc1)N1CCc2ncccc2[C@@H]1c1ccc(F)cc1 | cell-free assay | competition with immobilised ligand | 1 µM | 98 |
| CNC(=O)[C@@H]1CC[C@@H](n2c(-c3ccc4cnccc4c3)nc3ccc(C(=O)NCc4cccc(C(N)=O)c4)cc32)C1 | binding | competition with immobilised ligand | 1 µM | 100 |
| C[C@H]1CCN(c2nccc(-c3cnn4ncccc34)n2)C1 | binding |  | 1 µM | 100 |
| Nc1cnc(N2CCc3cc(S(=O)(=O)Nc4c(F)cc(Cl)cc4F)cc(N4CCCC4=O)c32)nc1 | cell-free assay | competition with immobilised ligand | 1 µM | 62 |
| CN(c1nccc(-c2cnn3ncccc23)n1)C1CC1 | binding |  | 1 µM | 85 |
| Nc1c(C(=O)NCc2ccc(C(=O)NCCCC3CCCCC3)cc2)cnn1-c1ccccc1 | cell-free assay | competition with immobilised ligand | 0.1 µM | 100 |
| O=C(c1ccc(Nc2ncc(Cl)c(-c3cc4ccccc4s3)n2)cc1)N1CCC(N2CCCC2)CC1 | binding | competition with immobilised ligand | 1 µM | 90 |
